# From PubChem BioAssay
# PHOSPHO1 block = PHOSPHO1 (human) inhibition. Q8TCT1. recombinant PHOSPHO1, absorbance phosphatase assay. inhibition, % at 13.3 µM. 290,000 compounds, 1.1% hits. AID 1565; in the data active = inhibition above about 60%
# A3G deaminase = blocks human APOBEC3G single-stranded DNA deamination; recombinant A3G, ssDNA deamination FAM/TAMRA fluorescence; inhibition, % at 20 µM; 330,000 compounds, 0.28% hits; AID 493012;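 active = inhibition of at least 40% at 20 µM, with no more than 30% in the related APOBEC3A deaminase screen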
# Target sequence (Q9HC16 whole entry, looked up): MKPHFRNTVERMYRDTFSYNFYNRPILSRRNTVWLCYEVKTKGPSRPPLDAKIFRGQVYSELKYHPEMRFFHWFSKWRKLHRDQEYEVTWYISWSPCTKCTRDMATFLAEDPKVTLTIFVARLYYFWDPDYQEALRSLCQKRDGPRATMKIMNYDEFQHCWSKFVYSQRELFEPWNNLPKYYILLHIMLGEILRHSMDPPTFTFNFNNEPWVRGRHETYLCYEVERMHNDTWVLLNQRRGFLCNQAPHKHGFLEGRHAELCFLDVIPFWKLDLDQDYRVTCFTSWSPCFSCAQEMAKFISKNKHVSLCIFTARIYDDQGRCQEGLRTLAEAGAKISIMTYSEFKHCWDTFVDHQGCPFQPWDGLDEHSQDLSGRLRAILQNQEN
# Tb MetRS inh = Trypanosoma brucei MetRS inhibition. 360,000 compounds, 0.4% hits. purified T. brucei MetRS, ATP depletion, Kinase-Glo luminescence. inhibition, % at 11.9 µM;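 active = inhibition above a per-plate cutoff of the control wells' mean inhibition plus 3 SD, cut at about 5.5% in these data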
#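 Material: T. brucei methionyl-tRNA synthetase, purified; reagent: substrates ATP, L-methionine and bulk Escherichia coli tRNA; dosing: 11.9 µM single point; timing: 15 min plus 2 h at 25 °C; detection: luminescence of leftover ATP; evaluation: % inhibition; control set: DMSO-only wells as low control; replicates: singlicate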
# A3A deaminase = human APOBEC3A DNA deaminase inhibition; 330,000 compounds, 0.41% hits; AID 493011; P31941; recombinant A3A, FAM/TAMRA ssDNA deamination fluorescence; inhibition, % at 20 µM;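 active = at least 40% inhibition at 20 µM here, with at most 30% in a related deaminase screen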
# Target sequence (P31941 whole entry, looked up): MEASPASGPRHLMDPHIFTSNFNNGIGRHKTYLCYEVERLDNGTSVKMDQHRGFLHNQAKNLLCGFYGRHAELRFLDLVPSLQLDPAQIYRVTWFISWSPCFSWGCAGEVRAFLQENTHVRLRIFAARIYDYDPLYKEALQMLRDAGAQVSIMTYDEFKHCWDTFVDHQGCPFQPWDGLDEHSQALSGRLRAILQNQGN
# pCIP destab = p/CIP protein destabilization; Q05BA5; F442A p/CIP-EGFP cells, EGFP fluorescence, 16 h; decrease of EGFP signal, % at 10 µM; 290,000 compounds, 0.01% hits; AID 1984;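 active = EGFP signal decrease of at least 30% at 10 µM or well 3 SD below plate mean, unless failing retest; inactive = the rest, including hits failing retest or dose response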
# APOBEC3A confirm = confirmation of human APOBEC3A DNA deaminase inhibitors | shares compounds with A3A deaminase | recombinant A3A, ssDNA deaminase UDG fluorescence assay | inhibition, % at 20 µM | 1,400 compounds, 63% hits;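 active = inhibition reaching a set limit, 80% of the first screen's cutoff, at 20 µM in any replicate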
# UDG A3A counter = inhibits UDG, flagging false APOBEC3A inhibitors; UDG counterscreen, FAM/TAMRA uracil oligo fluorescence; shares compounds with A3A deaminase; inhibition, % at 20 µM; 1,000 tested, under 10 active; call rule not given here
# A number is an active result; – = inactive; · = no result shown. A selection: hits, their analogues and other compounds. The true share with any hit is near 1.8%.
SMILES,PHOSPHO1 block,A3G deaminase,Tb MetRS inh,A3A deaminase,pCIP destab,APOBEC3A confirm,UDG A3A counter
NC(N)=NN=Cc1ccnc2ccccc12,·,·,–,·,·,·,·
COc1ccc(COc2ccsc2C(=O)Nc2ccc(Cl)c(Cl)c2)cc1,–,–,–,–,–,·,·
CCN1CCN(c2ccc(S(=O)(=O)N3CCCCC3)cc2NC(=O)COc2ccc(F)cc2Cl)CC1,–,–,–,55.9,–,52.9,–
COc1ccc(S(=O)(=O)N2CCC(N3CCN(c4ccccc4)CC3)CC2)cc1,–,–,·,–,–,·,·
O=C(NCC(c1ccco1)N1CCOCC1)c1c(F)cccc1F (stereo not given),·,–,–,43,·,–,–
CCN(CC)C(=O)c1ncn(C)c1C(=O)N(CC)CC,·,–,–,51.3,·,64.2,–
Cc1n(-c2ccccc2)c2ccc(Cl)cc2[n+]1CCO,–,–,–,49.7,–,75.4,–
Cc1ccc(CNC(=O)CNC(=O)[C@@H]2Cc3ccccc3CN2)cc1,–,–,–,–,–,·,·
O=C(NCCNC(=O)Nc1ccc(Cl)cc1)Nc1ccc(Cl)cc1,·,·,–,·,·,·,·
Cc1ccccc1NC(=O)CSc1ccsc1[N+](=O)[O-],–,–,–,48,–,42,·
COc1ccc(/C=N/NC(=O)c2ccc(COCC(F)(F)C(F)F)cc2)cc1,–,–,–,–,–,·,·
CCN1CCN(C(c2cccc(OC)c2)c2sc3nc(C)nn3c2O)CC1 (stereo not given),–,–,–,–,–,·,·
O=c1[nH]ncc2c3ccccc3n(Cc3ccccc3)c12,–,–,–,–,–,·,·
O=c1[nH]ncc2c3ccccc3n(Cc3ccccc3F)c12,–,–,–,43,–,–,–
CCn1c(C)[n+](Cc2ccccc2)c2ccc(C(=O)OC)cc21,–,–,–,53,–,71,–
Cc1ccc(NC(=O)Cc2n[nH]c(=S)n2C)cc1,–,–,–,–,–,·,·
Cc1ccc(S(=O)(=O)/N=C2/NC(=O)/C(=C\c3ccco3)S2)cc1,–,–,–,–,–,·,·
O=C(O)c1cccc(-c2ccc(/C=C3/SC(=Nc4ccccc4)N(Cc4cccnc4)C3=O)o2)c1,–,–,–,51.9,–,32.6,–
COc1cc(OC)cc(C2=Cc3ccccc3C(CC(=O)c3ccco3)N2c2ccc(-c3cccnc3)cc2)c1 (stereo not given),·,·,–,·,·,·,·
CCN1C(=NCc2cc(OC)c(OC)c(OC)c2)N[C@@H](c2ccccc2)[C@H](C(=O)OC)[C@H]1C,–,–,·,75,–,47,·
CC(C)c1ccc(C2(C)NC(=O)N(CC(=O)N3CCN(C(=O)c4cccs4)CC3)C2=O)cc1 (stereo not given),·,–,–,48,·,–,–
Oc1ccccc1C=NC(c1ccccc1)C(O)c1ccccc1 (stereo not given),–,–,–,–,–,·,·
O=C1N=C(N2CCOCC2)S/C1=C/c1cccs1,–,–,–,71,–,–,–
CCCOc1ccc(C(=O)NC(=S)Nc2nc3ccc(C)cc3s2)cc1,–,·,·,·,–,·,·
CCCN1C(=O)CC(Sc2ncccc2C(=O)O)C1=O (stereo not given),–,–,–,–,–,·,·
SMILES,PHOSPHO1 block,A3G deaminase,Tb MetRS inh,A3A deaminase,pCIP destab,APOBEC3A confirm,UDG A3A counter
O=C(COC(=O)CCCNC(=O)c1ccc(Cl)cc1)Nc1ccc(Br)cc1,–,–,–,–,–,·,·
COc1ccc(N2CSC3=C(C#N)C(c4ccc(OC)c(OC)c4)CC(=O)N3C2)c(OC)c1 (stereo not given),–,–,–,–,–,·,·
CCc1ccccc1NC(=O)C1CCN(c2cnccn2)CC1,–,–,–,–,–,·,·
O=C1OC(c2ccc3c(c2)OCO3)=N/C1=C\c1ccc(C(=O)O)cc1,–,–,–,40.2,–,32.2,–
CC(Oc1ccc(F)cc1)C(=O)Nc1cc(S(=O)(=O)N2CCCCC2)ccc1N1CCOCC1 (stereo not given),·,–,–,42.2,·,–,·
Oc1cccc(O)c1O,·,–,·,42,·,44,·
CC(C)(C)NC(=O)/C(=C\C=C\c1ccccc1)NC(=O)c1ccc([N+](=O)[O-])cc1,–,–,–,–,–,·,·
Cc1ccc(/C=C/c2ccc(N(C)C)cc2)[n+](C)c1,–,–,–,60,–,67,–
COc1ccc2c(c1)CCc1sc(NC(=O)c3ccc(C)cc3)nc1-2,–,–,–,50,–,–,·
CCC1=[N+](C)c2cccc3cccc(c23)N1C,–,–,–,65,–,78,–
Cc1[nH]n(-c2cccc(Cl)c2)c(=O)c1C=NCc1ccco1,–,–,–,44,–,–,·
Cc1ccc(N=Nc2[nH]c3ccccc3c2O)cc1,–,–,–,63,–,59,–
S=c1[nH]nc(-c2ccc(Cl)cc2)n1Cc1ccccc1,–,–,–,–,–,·,·
O=C(Cc1ccccn1)c1ccncc1,·,·,–,·,·,·,·
COC(=O)C(C)N1C(=O)S/C(=C\c2ccc(-c3ccc(C(=O)O)cc3C)o2)C1=O (stereo not given),–,–,–,51,–,62,–
CN(C)S(=O)(=O)c1ccc(N2CCCC2)c(C(=O)Nc2ccc(F)cc2F)c1,·,–,–,40.7,·,–,·
Cc1c(-c2ccnc3cc(C(=O)O)nn23)cnn1C,–,–,–,49,–,32,–
CCN(CC)c1ccc(NC(=O)CCNS(=O)(=O)c2ccc3c(c2)CCC(=O)N3)c(C)c1,–,–,–,–,–,·,·
CCC[N+]1(CC#CC2(O)CCCCC2)CCOCC1,–,–,–,74,–,82,–
COc1ccc(/C=C2\SC(c3ccc(C)cc3)=NC2=O)cc1OC,–,–,–,–,–,·,·
CC(=O)c1c(C)cc(C)c(CSc2ccccn2)c1C,·,–,–,59,–,58,–
Cc1ccoc1C(=O)NCCNC(=O)c1occc1C,·,–,–,–,·,·,·
Cc1ccc(C)c(NC(=O)C2CC(O)CN2C(=O)Oc2ccccc2)c1 (stereo not given),–,–,–,54,–,41,–
Oc1ccc(Nc2nc3ccccc3nc2Nc2ccc(O)cc2)cc1,99.8,–,–,41.9,–,42.9,–
COc1ccccc1OC(C)C(=O)N1CCN(Cc2ccc3c(c2)OCO3)CC1 (stereo not given),–,–,–,57,–,48,–
COc1ccc(OC)c(CNC(=O)C2CCC(=O)N2C(C)C)c1 (stereo not given),–,–,–,–,–,·,·
Cc1nnc(SCC(=O)N2N=C(c3ccc(Cl)cc3)CC2c2ccco2)[nH]c1=O (stereo not given),–,–,–,50,–,10,–
CC(C)c1ncc(CO)n1Cc1c(Cl)cccc1Cl,·,·,–,·,·,·,·
